# This is a sample that favours compounds with a hit; in the whole collection about 2.2% have one here.
# ERp5 block = inhibitors of human ERp5 | 0.05% of 350,000 active | AID 651711 | inhibition, % at 9.99 µM | ERp5 insulin aggregation, absorbance 650 nm, 90 min | Q15084;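 active = mean replicate inhibition above about 25%, with every replicate also reaching it, limit read from the data, passing the limit was not always enough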
# Target sequence (Q15084 whole entry, looked up): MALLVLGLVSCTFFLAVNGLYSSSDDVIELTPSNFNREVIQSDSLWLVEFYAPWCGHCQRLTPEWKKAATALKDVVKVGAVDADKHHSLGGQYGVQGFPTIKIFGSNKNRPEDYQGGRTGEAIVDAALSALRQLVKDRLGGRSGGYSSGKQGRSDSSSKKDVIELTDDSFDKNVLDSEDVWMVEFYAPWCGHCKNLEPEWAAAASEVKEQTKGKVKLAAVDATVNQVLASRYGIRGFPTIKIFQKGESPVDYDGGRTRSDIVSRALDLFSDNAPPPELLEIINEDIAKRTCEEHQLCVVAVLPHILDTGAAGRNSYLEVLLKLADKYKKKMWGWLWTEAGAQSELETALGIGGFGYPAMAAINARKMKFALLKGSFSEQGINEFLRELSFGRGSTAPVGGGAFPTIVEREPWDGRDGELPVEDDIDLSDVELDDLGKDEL
# PvdQ acylase = P. aeruginosa PvdQ acylase inhibition; purified PvdQ acylase, fluorescence plate reader; inhibition, % at 10 µM; 0.063% of 340,000 active; AID 488965; in the data active = inhibition above about 30%, passing the limit was not always enough;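 also: 0% = vehicle neutral wells and 100% = reference inhibitor wells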
# rRNA inh HTS = selective bacterial rRNA inhibition in E. coli; AID 720706; 1.6% of 350,000 active; E. coli WT GFP vs humanized-ribosome RFP mutants, fluorescence, 24 h; hits give low values; DMSO median 0, no signal -100; GFP signal change (wild-type ribosome), % (test concentration not listed);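 active = significant combined selectivity score with lowered wild-type GFP, culture density cut under 30%, mutant RFP and density less affected; inactive = any of these conditions unmet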
# FN deposition inh = fibronectin deposition inhibition. AH1F fibroblasts, Alexa488-fibronectin deposition fluorescence, overnight. inhibition, % at 12.6 µM. 0.086% of 350,000 active;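 active = mean inhibition across replicates of 30% or more, regardless of how many single replicates reach that level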;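 also: positive control wells lacked labelled fibronectin entirely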
#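 Assay system: AH1F fibroblasts assembling fluorescent fibronectin matrix; Amount: 10000 AH1F cells per well; Buffer or medium: DMEM, 2% serum; Probe or stimulus: Alexa488-fibronectin, 24 nM final in well; Doses: single compound dose, delivered by pin transfer; Incubation: 1 h adhesion, overnight exposure; Measured by: fluorescence 485/525 nm; Read-out: fibronectin deposition inhibition.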
# PDI turbidity = PDI (human) enzyme inhibition; inhibition, % at 10 µM; AID 588391; P07237; 0.052% of 350,000 active; PDI insulin aggregation turbidity, A650, 90 min;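 active = mean inhibition across replicates of 30% or more, whatever share of single replicates reach that level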
# Env fusion inh = blocks HIV Env-driven cell-cell fusion | HeLa-JRFL Env/CEM21 cell fusion, luciferase | inhibition, % at 12.3 µM | 1.1% of 360,000 active | AID 651610;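 active = mean replicate inhibition score of at least 50 and every replicate individually at or above 50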;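 also: 0% = plate neutral controls and 100% = maraviroc near 300 nM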
# Starred values were filed as active, the others as inactive; i = inactive; . = no result shown; [ ] = remark or other dose.
SMILES,ERp5 block,PvdQ acylase,rRNA inh HTS,FN deposition inh,PDI turbidity,Env fusion inh
CCN1C(=O)c2ccccc2Sc2ccc(C(=O)O)cc21,0,-20,0,0,-5,14
Cc1cc(=O)c2ccc(C(F)(F)F)cc2[nH]1,0,-4,28,7,3,5
COc1cccc(CNC(=O)C[C@@H]2CC[C@@H](NC(C)=O)[C@@H](CO)O2)c1,-4,.,3,8,.,18[16.7 µM]
O=S(=O)(c1ccc(F)cc1)c1nc(-c2ccco2)oc1Nc1ccccc1,-3,5,-16,11,0,66*
CCCC#Cc1ccc2c(c1)O[C@H](CN(C)S(=O)(=O)c1cccc(F)c1)[C@@H](C)CN([C@@H](C)CO)S2(=O)=O,-1,.,-1,.,.,11[16.7 µM]
Cn1c(/C(C#N)=C/c2cccc(O)c2)nc2ccccc21,-1,12,-24*,3,-7,-39
Cc1nc(C(=O)NC2CCCCC2)sc1C1(C)CC(c2cccc([N+](=O)[O-])c2)=NO1 (stereo unspecified),-1,-8,5,26,0,11
Cc1noc(C)c1S(=O)(=O)Nc1ccc2c(c1)C(=O)N([C@@H](C)CO)C[C@@H](C)[C@@H](CN(C)C(=O)Nc1ccc(C(F)(F)F)cc1)O2,-7,.,-2,.,.,0[16.7 µM]
O=C(c1ccc(Cl)c(Cl)c1)N1CCC(=O)N([C@H](COCc2cccc(C(F)(F)F)c2)Cc2ccccc2)CC1,-4,.,18,12,.,92*
COc1ccccc1CCNCc1ccc(OC)c(OCc2ccccc2)c1,.,-14,.,-19,-2,74*
CCOC(=O)CSc1nc(CC)nc2ccccc12,-6,-10,0,.,-5,.
Cc1ccc(S(=O)(=O)N(C)C[C@@H]2Oc3ccc(NS(=O)(=O)c4ccc(Cl)cc4)cc3C(=O)N([C@@H](C)CO)C[C@H]2C)cc1,-3,.,-1,.,.,64*[16.7 µM]
CCOC(=O)CC1(CC)Oc2ccccc2N1S(=O)(=O)c1ccc(C)cc1 (stereo unspecified),1,.,-7,-4,.,64*
Oc1[nH]c2ccc(Br)cc2c1N=NC(=S)N1CCOCC1,6,8,-32,31*,5,23
O=C(Nc1ccc(N2CCOCC2)cc1)c1cc2c(s1)CCCCC2,3,4,-22*,-8,-4,-6
COc1ccc(C(=O)Nc2ccc(S(=O)(=O)N3CCc4ccccc43)cc2)cc1,.,5,.,10,15,62*
Cc1ccc(NC(=O)/C=C/c2ccc3c(c2)OCO3)cc1S(=O)(=O)N1CCOCC1,-9,-6,-20*,9,0,16
C[C@@H]1CN([C@H](C)CO)C(=O)c2cc(NC(=O)CCCCCC(=O)Nc3ccccc3N)ccc2O[C@H]1CN(C)C(=O)Nc1ccc2c(c1)OCO2,8,.,3,.,.,.
O=C(O)C[C@@H]1CC[C@H]2[C@@H](COC[C@H](O)CN2S(=O)(=O)c2ccc(F)cc2)O1,-5,.,2,3,.,.
O=[N+]([O-])c1ccc(N/N=C/C=C/c2ccco2)cc1,8,-3,-40*,-10,-1,-58
CCCNC(=O)N1C[C@H]2[C@@H](c3ccccc31)[C@H](CO)N2C(=O)C1CCOCC1,.,.,2,.,.,.
CC(C)CC#Cc1ccc2c(c1)O[C@@H](CN(C)S(=O)(=O)c1ccc(F)cc1)[C@H](C)CN([C@@H](C)CO)S2(=O)=O,-4,.,2,-2,.,60*[16.7 µM]
COc1ccc2c3c([nH]c2c1)[C@@H](CO)N(CC1CC1)CC31CN(C(=O)Nc2cccc(F)c2)C1,-3,.,-3,.,.,.
C[C@H](O)C#Cc1ccc2c(c1)O[C@@H](CN(C)CC1CC1)[C@H](C)CN([C@H](C)CO)S2(=O)=O,.,.,-4,.,.,0[16.7 µM]
COC(=O)c1cn(C)c2ccc(S(=O)(=O)N(C)C3CCCCC3)cc2c1=O,3,.,-2,5,-4,.
SMILES,ERp5 block,PvdQ acylase,rRNA inh HTS,FN deposition inh,PDI turbidity,Env fusion inh
O=C(O)c1ccc(S(=O)(=O)c2ccc3c(c2)C(=O)N(c2ccc(O)cc2)C3=O)cc1,-8,-3,-36*,10,-4,0
Cc1ccc([C@@H]2CC=C(C(=O)O)[C@H](c3ccc(Br)cc3)N2S(=O)(=O)c2ccc(C)cc2)cc1,3,-24,-32,-1,1,i
CCOc1ccc(OCc2cccc(C(=O)N/N=C/c3cccnc3)c2)cc1,.,-3,.,-1,-23,69*
Cc1ccc(NC(=O)c2ncn(CCCN3CCN(c4ccccn4)CC3)n2)cc1C,-7,-10,-22*,-4,-5,19
C[C@@H]1CN([C@@H](C)CO)C(=O)c2cc(C#CC3CC3)cnc2O[C@H]1CN(C)C(=O)c1ccncc1,.,.,3,.,.,-21[16.7 µM]
Nc1ccc(C(=O)NN2C(=O)[C@H](Cl)C2c2ccc(Cl)cc2)cc1 (stereo partly specified),3,-7,-15,-14,56*,45
COc1ccc(CCNC(=O)COC(=O)c2cccn2C)cc1,2,-12,-4,.,0,78*
COc1ccc(NC(C)=O)cc1NC(=O)C1CCCN1C(=O)c1cccs1 (stereo unspecified),7,-12,3,.,7,64*
Cc1c(Cl)cccc1NC(=S)NNc1ncc(C(F)(F)F)cc1Cl,.,2,.,10,1,67*
C[C@@H]1CN([C@H](C)CO)C(=O)c2cc(NC(=O)CCC(F)(F)F)ccc2O[C@@H]1CN(C)S(=O)(=O)c1cccs1,-3,.,0,0,.,.
COCCNc1nc2c(c(=O)n(Cc3ccccc3F)c(=O)n2C)n1C,1,4,2,-6,5,1
COc1ccc(-c2csc(CCn3nc(C)cc3C)n2)cc1OC,-7,12,2,37*,-2,4
O=C(C[C@@H]1C[C@@H]2c3cc(NC(=O)CC4CC4)ccc3O[C@@H]2[C@H](CO)O1)NCc1ccccc1,0,.,1,17,.,7[16.7 µM]
CC(Sc1nc(-c2ccccc2)cc(C(F)(F)F)n1)C(=O)N1CCCCC1 (stereo unspecified),.,0,.,.,4,.
CC(C)[C@H]1COCn2nncc2CC[C@@H](Cc2ccccc2)C(=O)N1,-2,.,1,1,.,-28[16.7 µM]
COc1ccccc1NC(=O)N1C[C@@H]2[C@H](c3ccccc31)[C@H](CO)N2C(=O)c1ccccc1,1,.,-1,.,.,.
COc1ccc([N+](=O)[O-])cc1Nc1c2ccccc2nc2ccccc12,2,-14,7,16,3,79*
CCC(c1ccc(O)cc1)C(CC)c1ccc(O)cc1 (stereo unspecified),0,-12,-60,2,11,-12
C[C@@H]1CCCCO[C@H](CN(C)Cc2ccc(C(=O)O)cc2)[C@@H](C)CN([C@@H](C)CO)C(=O)c2cc(NS(C)(=O)=O)ccc2O1,-1,.,2,.,.,10[16.7 µM]
